Reference: ChEMBL document CHEMBL3045697, “Acaricidal activity of clove bud oil compounds against Dermatophagoides farinae and Dermatophagoides pteronyssinus (Acari: Pyroglyphidae)” (2003)
Calls of active or inactive are those of the source. The calls are words filed in the database; no cut-off is given here.

Key:
[1] = tested on: Dermatophagoides pteronyssinus; assay: whole plant or invertebrate; format: functional; conditions: 24 h
[2] = tested on: Dermatophagoides pteronyssinus; assay: Acaricidal activity against Dermatophagoides pteronyssinus assessed as mortality at 6.4 to 8 ug/cm2 after 24 to 72 hr by fabric disk assay relative to untreated control; format: functional, organism-based
Procedure, shortened: (§1)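 Test material in 20 µL ethanol is applied to a 5 cm black cotton fabric disk, and control disks get ethanol alone. After drying 30 s, each disk goes into a covered 5 cm Petri dish with 25 adult mites (7–10 days old), held at 25 ± 1 °C, 75% RH, in darkness. Mortality is scored at 24, 48 and 72 h under a 20× binocular microscope, dead meaning no appendage movement when prodded with a pin. Three replicates; mean ± SE reported.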

Dermatophagoides farinae [3] = assay: Acaricidal activity against Dermatophagoides farinae assessed as mortality at 6.4 ug/cm2 after 72 hr by fabric disk assay relative to untreated control; format: functional
Procedure, shortened: as §1

Dermatophagoides farinae [4] = assay: Acaricidal activity against Dermatophagoides farinae assessed as mortality at 6.4 ug/cm2 after 48 hr by fabric disk assay relative to untreated control; format: functional
Procedure, shortened: as §1

Dermatophagoides farinae [5] = assay: Acaricidal activity against Dermatophagoides farinae assessed as mortality at 8 ug/cm2 after 48 hr by fabric disk assay relative to untreated control; format: functional
Procedure, shortened: as §1

[6] = tested on: Dermatophagoides pteronyssinus; assay: whole plant or invertebrate; format: functional; conditions: 24 h; remark: listed apart in the source
Dermatophagoides farinae [7] = assay: whole plant or invertebrate; format: functional; conditions: 24 h
Dermatophagoides farinae [8] = assay: whole plant or invertebrate; format: functional; conditions: 24 h; remark: listed apart in the source
Dermatophagoides farinae [9] = assay: Acaricidal activity against Dermatophagoides farinae assessed as mortality at 6.4 ug/cm2 after 24 hr by fabric disk assay relative to untreated control; format: functional
Procedure, shortened: as §1

Dermatophagoides farinae [10] = assay: Acaricidal activity against Dermatophagoides farinae assessed as mortality at 8 ug/cm2 after 24 hr by fabric disk assay relative to untreated control; format: functional
Procedure, shortened: as §1

[11] = tested on: Dermatophagoides pteronyssinus; assay: Acaricidal activity against Dermatophagoides pteronyssinus after 24 hr by fabric disk assay; format: functional
Dermatophagoides farinae [12] = assay: Acaricidal activity against Dermatophagoides farinae after 24 hr by fabric disk assay; format: functional
Dermatophagoides farinae [13] = assay: Acaricidal activity against Dermatophagoides farinae assessed as mortality at 8 ug/cm2 after 72 hr by fabric disk assay relative to untreated control; format: functional
Procedure, shortened: as §1

Dermatophagoides farinae [14] = assay: Acaricidal activity against Dermatophagoides farinae assessed as mortality at 9.6 ug/cm2 after 72 hr by fabric disk assay relative to untreated control; format: functional
Procedure, shortened: as §1

Dermatophagoides farinae [15] = assay: Acaricidal activity against Dermatophagoides farinae assessed as mortality at 12.7 ug/cm2 after 72 hr by fabric disk assay relative to untreated control; format: functional
Procedure, shortened: as §1

Dermatophagoides farinae [16] = assay: Acaricidal activity against Dermatophagoides farinae assessed as mortality at 9.6 ug/cm2 after 48 hr by fabric disk assay relative to untreated control; format: functional
Procedure, shortened: as §1

Dermatophagoides farinae [17] = assay: Acaricidal activity against Dermatophagoides farinae assessed as mortality at 9.6 ug/cm2 after 24 hr by fabric disk assay relative to untreated control; format: functional
Procedure, shortened: as §1

[18] = tested on: Dermatophagoides pteronyssinus; assay: Acaricidal activity against Dermatophagoides pteronyssinus assessed as mortality at 9.6 to 12.7 ug/cm2 after 24 to 72 hr by fabric disk assay relative to untreated control; format: functional, organism-based
Procedure, shortened: (§2)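 Contact bioassay: compound in 20 µL ethanol applied to 5 cm black cotton fabric disks, air-dried 30 s, then placed in Petri dishes with 25 adult mites (7-10 days old). Held at 25 ± 1 °C, 75% RH, in darkness. Controls received ethanol only. Triplicate; mean ± SE.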

Dermatophagoides farinae [19] = assay: Acaricidal activity against Dermatophagoides farinae assessed as mortality at 12.7 ug/cm2 after 24 hr by fabric disk assay relative to untreated control; format: functional
Procedure, shortened: as §1

Dermatophagoides farinae [20] = assay: Acaricidal activity against Dermatophagoides farinae assessed as mortality at 12.7 ug/cm2 after 48 hr by fabric disk assay relative to untreated control; format: functional
Procedure, shortened: as §1

[21] = tested on: Dermatophagoides pteronyssinus; assay: Acaricidal activity against Dermatophagoides pteronyssinus assessed as mortality at 38.2 to 50.9 ug/cm2 after 24 to 72 hr by fabric disk assay relative to untreated control; format: functional, organism-based
Procedure, shortened: as §2

Dermatophagoides farinae [22] = assay: Acaricidal activity against Dermatophagoides farinae assessed as mortality at 50.9 ug/cm2 after 72 hr by fabric disk assay relative to untreated control; format: functional
Procedure, shortened: as §1

Dermatophagoides farinae [23] = assay: Acaricidal activity against Dermatophagoides farinae assessed as mortality at 38.2 ug/cm2 after 48 hr by fabric disk assay relative to untreated control; format: functional
Procedure, shortened: as §1

Dermatophagoides farinae [24] = assay: Acaricidal activity against Dermatophagoides farinae assessed as mortality at 50.9 ug/cm2 after 48 hr by fabric disk assay relative to untreated control; format: functional
Procedure, shortened: as §1

Dermatophagoides farinae [25] = assay: Acaricidal activity against Dermatophagoides farinae assessed as mortality at 38.2 ug/cm2 after 24 hr by fabric disk assay relative to untreated control; format: functional
Procedure, shortened: as §1

Dermatophagoides farinae [26] = assay: Acaricidal activity against Dermatophagoides farinae assessed as mortality at 50.9 ug/cm2 after 24 hr by fabric disk assay relative to untreated control; format: functional
Procedure, shortened: as §1

Dermatophagoides farinae [27] = assay: Acaricidal activity against Dermatophagoides farinae assessed as mortality at 38.2 ug/cm2 after 72 hr by fabric disk assay relative to untreated control; format: functional
Procedure, shortened: as §1

[28] = tested on: Dermatophagoides pteronyssinus; assay: Acaricidal activity against Dermatophagoides pteronyssinus assessed as mortality at 15.9 to 19.1 ug/cm2 after 24 to 72 hr by fabric disk assay relative to untreated control; format: functional, organism-based
Procedure, shortened: as §2

Dermatophagoides farinae [29] = assay: Acaricidal activity against Dermatophagoides farinae assessed as mortality at 15.9 ug/cm2 after 72 hr by fabric disk assay relative to untreated control; format: functional
Procedure, shortened: as §1

Dermatophagoides farinae [30] = assay: Acaricidal activity against Dermatophagoides farinae assessed as mortality at 19.1 ug/cm2 after 72 hr by fabric disk assay relative to untreated control; format: functional
Procedure, shortened: as §1

Dermatophagoides farinae [31] = assay: Acaricidal activity against Dermatophagoides farinae assessed as mortality at 15.9 ug/cm2 after 48 hr by fabric disk assay relative to untreated control; format: functional
Procedure, shortened: as §1

Dermatophagoides farinae [32] = assay: Acaricidal activity against Dermatophagoides farinae assessed as mortality at 19.1 ug/cm2 after 48 hr by fabric disk assay relative to untreated control; format: functional
Procedure, shortened: as §1

Dermatophagoides farinae [33] = assay: Acaricidal activity against Dermatophagoides farinae assessed as mortality at 15.9 ug/cm2 after 24 hr by fabric disk assay relative to untreated control; format: functional
Procedure, shortened: as §1

Dermatophagoides farinae [34] = assay: Acaricidal activity against Dermatophagoides farinae assessed as mortality at 19.1 ug/cm2 after 24 hr by fabric disk assay relative to untreated control; format: functional
Procedure, shortened: as §1

SMILES	mortality at 25.5 µg/cm2 [1] [%]	Activity [2]	mortality at 6.4 µg/cm2 (Dermatophagoides farinae [3]) [%]	mortality at 6.4 µg/cm2 (Dermatophagoides farinae [4]) [%]	mortality at 8 µg/cm2 (Dermatophagoides farinae [5]) [%]	mortality at 25.5 µg/cm2 [6] [%]	mortality at 25.5 µg/cm2 (Dermatophagoides farinae [7]) [%]	mortality at 25.5 µg/cm2 (Dermatophagoides farinae [8]) [%]	mortality at 6.4 µg/cm2 (Dermatophagoides farinae [9]) [%]	mortality at 8 µg/cm2 (Dermatophagoides farinae [10]) [%]	LD50 [11] [microg/cm2]	LD50 (Dermatophagoides farinae [12]) [microg/cm2]	mortality at 8 µg/cm2 (Dermatophagoides farinae [13]) [%]	further results
C=CCc1ccc(O)c(OC)c1 [EUGENOL]	21	Active	50	50	85	100	11	100	50	85	3.71	5.47	85	–
O=C(OCc1ccccc1)c1ccccc1 [BENZYL BENZOATE]	–	–	–	–	–	–	–	–	–	–	6.59	9.22	–	mortality at 9.6 µg/cm2 (Dermatophagoides farinae [14]): 47%; mortality at 12.7 µg/cm2 (Dermatophagoides farinae [15]): 96%; mortality at 9.6 µg/cm2 (Dermatophagoides farinae [16]): 47%; mortality at 9.6 µg/cm2 (Dermatophagoides farinae [17]): 47%; Activity [18]: Active; mortality at 12.7 µg/cm2 (Dermatophagoides farinae [19]): 85%; mortality at 12.7 µg/cm2 (Dermatophagoides farinae [20]): 96%
CCN(CC)C(=O)c1cccc(C)c1 [DIETHYLTOLUAMIDE]	–	–	–	–	–	–	–	–	–	–	17.98	37.59	–	Activity [21]: Active; mortality at 50.9 µg/cm2 (Dermatophagoides farinae [22]): 85%; mortality at 38.2 µg/cm2 (Dermatophagoides farinae [23]): 41%; mortality at 50.9 µg/cm2 (Dermatophagoides farinae [24]): 83%; mortality at 38.2 µg/cm2 (Dermatophagoides farinae [25]): 41%; mortality at 50.9 µg/cm2 (Dermatophagoides farinae [26]): 79%; mortality at 38.2 µg/cm2 (Dermatophagoides farinae [27]): 41%
C=CCc1ccc(OC(C)=O)c(OC)c1 [EUGENYL ACETATE]	17	–	–	–	–	100	12	100	–	–	5.41	14.16	–	Activity [28]: Active; mortality at 15.9 µg/cm2 (Dermatophagoides farinae [29]): 65%; mortality at 19.1 µg/cm2 (Dermatophagoides farinae [30]): 88%; mortality at 15.9 µg/cm2 (Dermatophagoides farinae [31]): 65%; mortality at 19.1 µg/cm2 (Dermatophagoides farinae [32]): 88%; mortality at 15.9 µg/cm2 (Dermatophagoides farinae [33]): 65%; mortality at 19.1 µg/cm2 (Dermatophagoides farinae [34]): 88%
CC=Cc1ccc(O)c(OC)c1 (mixture of isomers) [CIS/TRANS-ISOEUGENOL]	–	Active	66	66	92	–	–	–	66	92	1.55	5.17	92	–
C/C=C\c1ccc(O)c(OC)c1 [ISOEUGENOL]	32	–	–	–	–	100	21	100	–	–	–	–	–	–
